Assay outcomes as filed in PubChem BioAssay.
A selection: hits, their analogues and other compounds. The true share with any hit is near 1.4%.
cardiac RTF act = cardiac RTF calcium sensitivity activators, primary screen, biochemical, IANBD-TnC fluorescence, EC20 calcium | Troponin I, cardiac muscle (Homo sapiens) + Troponin T, cardiac muscle (Homo sapiens) + … | IANBD-labeled TnC RTF fluorescence at EC20 calcium; 0% EC20 calcium, 100% full calcium | activation, % at 7.2 µM | 340,000 tested, 0.24% active | AID 493008, 2010;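 active = activation above the mean over all tested compounds plus 3 SD, cut at about 30% in these data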;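 also: rise in fluorescence read as greater calcium sensitivity of cardiac thin filaments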
CRFBP-R2 agonist = agonists of CRF-BP/CRF-R2 complex, primary screen, cell-based, HEK293, calcium dye fluorescence, uHTS | CRF-binding protein / CRF receptor 2 complex (human) | AID 588473, 2011 | 350,000 tested, 0.46% active | calcium dye fluorescence (FLIPR); percent of saturating CRF peptide response | activation, % at 13.2 µM;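 active = activation of at least 50%, plus an integration ratio under a set limit after plate pattern correction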;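 also: plate controls were neutral control wells without compound for no effect and CRF at EC100 for full effect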
Cardiac RTF inh = cardiac RTF calcium sensitivity inhibitors, primary screen, biochemical, IANBD-TnC fluorescence, EC70 calcium | Troponin I, cardiac muscle (Homo sapiens) + Troponin T, cardiac muscle (Homo sapiens) + … | IANBD-labeled cardiac RTF, Ca2+ fluorescence | inhibition, % at 7.15 µM | 340,000 tested, 0.12% active | AID 493244, 2011;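 active = inhibition above the mean inhibition of all tested compounds plus 3 SD, cut at about 17% in these data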;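 also: assay run at fixed EC70 calcium of 1.6 mM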
DDE Tn6 FP inh = inhibitors of Tn6 peptide binding to fibrin DD(E), primary screen, biochemical, fluorescence polarization, human fibrin, Tn6 probe; Fibrin DD(E) TRITC-Tn6 fluorescence polarization displacement; 370,000 tested, 0.21% active; inhibition, % at 8.3 µM; Fibrinogen beta chain (Homo sapiens), P02675;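 active = inhibition above a per-campaign cutoff: mean of compounds within control limits plus 3 SD, cut at about 15% in these data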;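 also: 0% = median of all compound wells on the plate and 100% = blocking peptide control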
Target sequence (P02675 whole entry, looked up): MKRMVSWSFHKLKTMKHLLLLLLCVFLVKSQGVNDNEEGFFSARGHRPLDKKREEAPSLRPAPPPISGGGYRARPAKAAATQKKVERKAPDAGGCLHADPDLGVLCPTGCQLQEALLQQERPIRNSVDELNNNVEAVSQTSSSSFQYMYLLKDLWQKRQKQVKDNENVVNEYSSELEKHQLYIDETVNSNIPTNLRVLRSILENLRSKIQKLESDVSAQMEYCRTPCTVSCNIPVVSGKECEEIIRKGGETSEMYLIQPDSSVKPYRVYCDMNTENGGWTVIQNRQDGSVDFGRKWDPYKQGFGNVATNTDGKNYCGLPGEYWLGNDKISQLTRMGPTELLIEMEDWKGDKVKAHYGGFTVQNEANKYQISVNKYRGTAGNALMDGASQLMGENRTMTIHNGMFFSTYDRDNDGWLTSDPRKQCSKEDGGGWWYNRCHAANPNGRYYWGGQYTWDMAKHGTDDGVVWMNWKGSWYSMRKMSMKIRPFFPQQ
CRFR2-BP antag = antagonists of CRF-BP/CRF-R2 complex, primary screen, cell-based, HEK293, calcium dye fluorescence, uHTS; 350,000 tested, 0.59% active; CRF-induced calcium fluorescence; AID 588475, 2011; inhibition, % at 11.8 µM;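 active = inhibition of the ligand-induced calcium signal above about 50% at the single tested concentration, limit read from the data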
Tn7 DDE FP = inhibitors of Tn7 peptide binding to fibrin DD(E), primary screen, biochemical, fluorescence polarization, human fibrin, Tn7 probe; Fibrinogen beta chain (Homo sapiens), P02675; FP displacement of FITC-Tn7 peptide from fibrin DD(E); 0% = median of compound wells per plate; inhibition, % at 8.3 µM; 370,000 tested, 0.13% active; AID 720508, 2013;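 active = inhibition above the mean of compounds falling within the control limits plus 3 SD of them, cut at about 14% in these data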;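 also: 0% = plate median of compound wells and 100% = 10 µM Aha-Tn7 peptide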
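Test system – human fibrin DD(E) · Times – 10 min preincubation, 3 h with tracer, room temperature · Detection – fluorescence polarization of the labelled Tn7 tracer · Measure – percent inhibition normalized to high-control wells · Benchmarks – high control wells with 10 µM unlabelled Aha-Tn7 peptide (full inhibition) · Repeats – singlicate testing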
DDE Tn7 confirm = inhibitors of Tn7 peptide binding to fibrin DD(E), confirmation, biochemical, fluorescence polarization, human fibrin, Tn7 probe; shares compounds with Tn7 DDE FP; FP displacement of TRITC-Tn7 peptide from DD(E); 0% set at plate's compound-well median; inhibition, % at 8.3 µM; 460 tested, 5% active;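 active = inhibition above the campaign cutoff, the mean of compounds within control limits plus 3 SD, cut at about 14% in these data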;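 also: 100% = median FP of high control wells holding Aha-Tn7 inhibitor peptide; displacers lower polarization since freed probe rises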
DDE Tn7 FP ctr = DD(E)-Tn7 binding inhibition, counter-screen | 460 tested, 3% active | shares compounds with Tn7 DDE FP | fibrin DD(E), TRITC-Tn7 probe displacement, fluorescence polarization | inhibition, % at 8.3 µM;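 active = inhibition above the cutoff, the mean of compounds lying between the control bounds plus 3 SD of those compounds, cut at about 17% in these data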;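 also: 0% = median of compound sample wells and 100% = excess unlabeled Aha-Tn7 peptide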
* hit, by the source's call.

CCCCNS(=O)(=O)/C=C/c1cc(C)ccc1CNC(=O)OC(C)(C)C was read as DDE Tn6 FP inh -2 and Tn7 DDE FP 0.
`CC[C@H]1OC(=O)[C@H](C)[C@@H](O[C@H]2C[C@@](C)(OC)[C@@H](O)[C@H](C)O2)C(C)[C@@H](O[C@@H]2O[C@H](C)C[C@H](N(C)C)[C@H]2O)[C@](C)(O)C[C@@H](C)CN(C)[C@H](C)[C@@H](O)[C@]1(C)O` (stereo not given in full) gave DDE Tn6 FP inh 9, Tn7 DDE FP 14*, DDE Tn7 confirm 5 and DDE Tn7 FP ctr 5.
Screening O=C(Nc1ccn(CCCNC2CCN(Cc3ccccc3)CC2)c(=O)n1)OCc1ccccc1 returned CRFBP-R2 agonist 1, DDE Tn6 FP inh 4, CRFR2-BP antag -6 and Tn7 DDE FP 11.
Screening Cn1c(COc2ccccc2)nnc1SCC(=O)Nc1ccc(S(=O)(=O)Nc2nccs2)cc1 returned DDE Tn6 FP inh -4 and Tn7 DDE FP 3.
CC(C)CN1CN2Cc3ccccc3C2CS1(=O)=O (stereo not given) was read as DDE Tn6 FP inh -3 and Tn7 DDE FP 8.
`O[C@H]1CN(CC2CCCCC2)[C@@H](c2ccccc2)C[C@@H]1n1cc(C2CC2)nn1` gave CRFBP-R2 agonist 3, DDE Tn6 FP inh -2, CRFR2-BP antag -21 and Tn7 DDE FP -4.
O=C1C(Cl)=C(NCCCO)C(=O)c2ccccc21 was read as cardiac RTF act -1, CRFBP-R2 agonist -7, Cardiac RTF inh -1, DDE Tn6 FP inh 4, CRFR2-BP antag 6 and Tn7 DDE FP 3.
For NS(=O)(=O)c1ccc(NC(=O)CSc2nc3ccccc3c(=O)n2Cc2ccncc2)cc1 the results were cardiac RTF act -4, CRFBP-R2 agonist -1, Cardiac RTF inh -4, DDE Tn6 FP inh 7, CRFR2-BP antag 5 and Tn7 DDE FP -6.
`CC(=O)c1cccc(NC(=O)C2CCCN2S(=O)(=O)c2ccccc2C(F)(F)F)c1` (stereo not given) gave CRFBP-R2 agonist -1, DDE Tn6 FP inh -11, CRFR2-BP antag 19 and Tn7 DDE FP 1.
Screening COC(=O)C[C@H]1CC[C@H](NC(=O)Nc2ccccc2OC)[C@@H](CO)O1 returned DDE Tn6 FP inh 4 and Tn7 DDE FP -9.
For O=C(Nc1ccc(-c2cnco2)cc1)c1ccc(F)cc1F the results were cardiac RTF act 5, CRFBP-R2 agonist -1, Cardiac RTF inh -4, DDE Tn6 FP inh -3, CRFR2-BP antag -13 and Tn7 DDE FP 11.
For CCCCNc1ccc2c3c(cccc13)C(=O)N(CCCC)C2=O the results were cardiac RTF act active, CRFBP-R2 agonist 194*, Cardiac RTF inh inactive, DDE Tn6 FP inh 14, CRFR2-BP antag -132, Tn7 DDE FP 47*, DDE Tn7 confirm 7 and DDE Tn7 FP ctr 19*.
Screening CC[C@@]12C(=O)N(c3ccc(OC)cc3)C(=O)N1[C@H](c1ccc(Cl)cc1)[C@@H]1C(=O)N(C3CCCCC3)C(=O)[C@@H]12 returned cardiac RTF act 0, CRFBP-R2 agonist 1, Cardiac RTF inh -16, DDE Tn6 FP inh 3, CRFR2-BP antag -6, Tn7 DDE FP 16*, DDE Tn7 confirm 7 and DDE Tn7 FP ctr -1.
Screening CCCCNC(=S)N(C)/N=C/c1ccccc1C(=O)O returned cardiac RTF act -3, CRFBP-R2 agonist 1, Cardiac RTF inh 3, DDE Tn6 FP inh 0, CRFR2-BP antag 5, Tn7 DDE FP 14*, DDE Tn7 confirm -9 and DDE Tn7 FP ctr -7.
COc1c(Cl)cc(C(=O)NCc2ccco2)cc1Cl was read as cardiac RTF act -2, CRFBP-R2 agonist 0, Cardiac RTF inh -2, DDE Tn6 FP inh 4, CRFR2-BP antag 6, Tn7 DDE FP 14*, DDE Tn7 confirm 11 and DDE Tn7 FP ctr 7.
For O=C(Cn1nc(C(=O)O)c2ccccc2c1=O)Nc1cc(C(F)(F)F)ccc1-n1cncn1 the results were cardiac RTF act 0, CRFBP-R2 agonist -1, Cardiac RTF inh -4, DDE Tn6 FP inh 5, CRFR2-BP antag -9, Tn7 DDE FP 15*, DDE Tn7 confirm -3 and DDE Tn7 FP ctr -6.
`CCCCc1ccc(NC(=O)Nc2cccnc2)cc1` gave cardiac RTF act -5, CRFBP-R2 agonist 1, Cardiac RTF inh 4, DDE Tn6 FP inh -15, CRFR2-BP antag -8 and Tn7 DDE FP -3.
For c1ccc(-c2ccc(CNC3CC3)cc2)cc1 the results were cardiac RTF act -4, CRFBP-R2 agonist -2, Cardiac RTF inh -2, DDE Tn6 FP inh 10, CRFR2-BP antag -2, Tn7 DDE FP 14*, DDE Tn7 confirm 6 and DDE Tn7 FP ctr -1.
`COC(=O)C1=C(C)N(Cc2ccc(F)cc2)C(=S)NC1c1ccc(Cl)cc1` (stereo not given) gave DDE Tn6 FP inh -6 and Tn7 DDE FP 1.
COc1ccccc1N1CCN(C(=O)c2oc3ccc(F)cc3c2C)CC1 was read as cardiac RTF act -2, CRFBP-R2 agonist 5, Cardiac RTF inh -7, DDE Tn6 FP inh -4, CRFR2-BP antag -18, Tn7 DDE FP 16*, DDE Tn7 confirm 0 and DDE Tn7 FP ctr -1.
`Cc1ccc(-c2nc3c4ccccc4ccn3c2Cc2cccc(F)c2)cc1` gave DDE Tn6 FP inh -2 and Tn7 DDE FP 1.
For O=C(NCCC(=O)N1CCN(c2ccccn2)CC1)c1ccc([N+](=O)[O-])cc1 the results were cardiac RTF act -2, CRFBP-R2 agonist -1, Cardiac RTF inh -7, DDE Tn6 FP inh 1, CRFR2-BP antag 13, Tn7 DDE FP 15*, DDE Tn7 confirm -4 and DDE Tn7 FP ctr -17.
